Bioassay records as filed in PubChem.
The list is not random: actives were taken first. Their share in the collection is about 1.9%.
Dynein cargo inh = dynein cargo transport inhibition; AID 1381; 220,000 compounds, 0.47% hits; z-score, hits read low; 3617.4 mouse cells, GR-EGFP nuclear translocation imaging; test concentration mostly 20 µM; stimulated with dexamethasone, 1 µM; hits give low values;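 active = plate z-score of nuclear minus cytoplasmic receptor signal below a set negative limit, without overly bright fluorescence or cell loss, cut at about -3.5 in these data, passing the limit was not always enough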;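 note: z-score of nuclear minus cytoplasmic ring GR-EGFP intensity difference per well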
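Buffer or medium: tet-free, stripped-serum medium; Also added: dexamethasone, 1.0 µM final; Technique: high-content fluorescence imaging after fixation; Times: 48 h induction, 1 h compound, 30 min dex at 37 °C; Read-out: per-cell GR-EGFP intensity, nucleus versus surrounding cytoplasmic ring, well-averaged.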
pCIP destab = lowers stability of the mouse p/CIP coactivator protein | F442A p/CIP-EGFP cells, EGFP fluorescence, 16 h | AID 1984 | Q05BA5 | decrease of EGFP signal, % at 10 µM | 290,000 compounds, 0.01% hits;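 active = EGFP signal decrease of at least 30% at 10 µM or well 3 SD below plate mean, unless failing retest; inactive = the rest, including hits failing retest or dose response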
RAM network inh = blocks the yeast RAM network; S. cerevisiae dse1pr::URA3 reporter, 5-FOA growth OD615, 2 d; analog-sensitive cbk1-as2 kinase mutant strain; inhibition, % at 50 µM; 190,000 compounds, 1.8% hits; AID 868;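 active = inhibition above a set limit, 3 SD over mean compound inhibition, cut at about 8.4% in these data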;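 note: inhibition rescues growth on 5-FOA so higher OD means more RAM inhibition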
NCF1 inh = inhibitors of human p47phox binding; AID 1274; 220,000 compounds, 0.53% hits; inhibition, % at 24.7 µM; P14598; p47phox/p22phox peptide binding, fluorescence polarization, 2 h;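 active = inhibition above about 30%, limit read from the data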
Each line names hits and unclear results; the compound was inactive in the other large screens.

O=C1CCCN2N=C(SCC(=O)N3N=C(c4ccc(Br)cc4)CC3c3ccc(F)cc3)SC2=N1 (stereo not drawn)	RAM network inh 11
O=C(CCc1ccncc1)NC1CCCc2c1cnn2-c1ccc(F)cc1F (stereo not drawn)	none (no result: Dynein cargo inh, RAM network inh, NCF1 inh)
CCOC(=O)CCc1c(C)c2ccc(OCc3cc([N+](=O)[O-])ccc3OC)c(C)c2oc1=O	NCF1 inh 30
CCCc1cc(C(=O)N2CCCC(C(=O)c3ccc(Cl)cc3)C2)n(C)n1 (stereo not drawn)	none (no result: Dynein cargo inh, RAM network inh, NCF1 inh)
COc1cc(OC)c(-c2c3cc(O)c(=O)cc-3oc3cc(O)c(O)cc23)cc1OC	RAM network inh 10.3
CCCn1cnc2scc(-c3ccc(C)c(C)c3)c2c1=O	none (no result: Dynein cargo inh, RAM network inh, NCF1 inh)
Cc1csc(NC(=O)CSc2nnc(-c3ccncc3)n2C)n1	NCF1 inh 41
COc1ccc(C(=O)Nc2nc3ccc(OC)cc3s2)cc1	none (no result: Dynein cargo inh, RAM network inh, NCF1 inh)
COc1ccc(/C=N/N=C/c2ccc(OC)cc2)cc1	none (no result: Dynein cargo inh, RAM network inh, NCF1 inh)
Cc1cc(C)n(C(=O)CNC(=O)C(c2ccccc2)c2ccccc2)n1	RAM network inh 8.8
Cc1ccccc1NC(=O)CSc1nc2c(c(=O)n(C)c(=O)n2C)n1C	none (no result: Dynein cargo inh, RAM network inh, NCF1 inh)
Cc1cc(NS(=O)(=O)c2ccc(NC(=O)COc3ccc(Br)cc3)cc2)nc(C)n1	none (no result: Dynein cargo inh, RAM network inh, NCF1 inh)
CC(C)CC(=O)Nc1cccc(-c2csc(-c3ccccc3)n2)c1	RAM network inh 10
CCOc1ccccc1N1CCN(CC(O)COC2CCCc3ccccc32)CC1 (stereo not drawn)	none (no result: Dynein cargo inh, RAM network inh, NCF1 inh)
NC(=O)CC(NC(=O)c1ccccc1)c1ccc(NCCN2CCCCC2)c([N+](=O)[O-])c1 (stereo not drawn)	none (no result: Dynein cargo inh, RAM network inh, NCF1 inh)
Cn1c(=O)[nH]c(=O)c2c1nc(CN1CCN(c3cccc(Cl)c3)CC1)n2CCCc1ccccc1	RAM network inh 9.5
Cc1cc(Br)ccc1NC(=O)CNC(=O)Cn1ncc(Cl)c(Cl)c1=O	none (no result: NCF1 inh)
COc1cc(-c2nnc(SCC(=O)NC3CCS(=O)(=O)C3)o2)cc(OC)c1OC (stereo not drawn)	none
O=C(NC1CCCCC1)N(Cc1nc2ccccc2c(=O)[nH]1)C1CCCCC1	none
CCOCC(=O)Nc1cc(C(=O)OC)ccc1C(=O)OC	none
O=C(N=c1ccn(-c2nc3ccccc3nc2NS(=O)(=O)c2ccccc2)cc1)c1cccs1	RAM network inh 8.5
COc1ccccc1OCC(O)CNCc1ccc2c(c1)OCO2 (stereo not drawn)	none (no result: RAM network inh)
Cc1ccc(NC(=O)CSc2nn(-c3ccc(Cl)cc3)c(=S)s2)cc1S(=O)(=O)N(C)C	RAM network inh 11.2
COc1ccc(C(NC(C)=O)c2cc(Cl)c3cccnc3c2O)cc1OC (stereo not drawn)	none
Cc1ccc(NC(=O)CCC(=O)OCC(=O)c2ccc(-c3ccccc3)cc2)cc1	none
CCc1ccc(CNC(=O)Cc2ccc(NC(=O)C3=C(C)OCCS3)cc2)cc1	none (no result: Dynein cargo inh, RAM network inh, NCF1 inh)
C=CC(C)N1C(=O)S/C(=C\c2ccc(N3CCOCC3)cc2C)C1=O (stereo not drawn)	none
Cn1c(Sc2ccc(Cl)cc2)c(C=O)c2ccccc21	RAM network inh 9.8
O=[N+]([O-])c1ccc(/C=N/N=C/c2ccc([N+](=O)[O-])o2)o1	Dynein cargo inh -3.6
COC(=O)CN(C(=O)CSc1nnc(-c2cccc(OC)c2)o1)c1ccc(OC)cc1	RAM network inh 11
Cc1ccc(SCCNC(=S)Nc2cc(C)ccc2C)cc1	RAM network inh 8.9
COc1ccc(/C=C/C=C2\NC(=S)NC2=O)cc1	RAM network inh 10
O=C(NNc1c([N+](=O)[O-])cc(C(F)(F)F)cc1[N+](=O)[O-])c1ccco1	none (no result: Dynein cargo inh, RAM network inh, NCF1 inh)
COc1ccc(C(=O)Nc2cc([N+](=O)[O-])ccc2N2CCCC2)cc1	RAM network inh 8.5
N#Cc1ccc(OCc2nnc(SCC(=O)c3ccccc3)n2-c2ccccc2)cc1	none
Cc1ccc(/C=C/C(=O)c2cc(Br)ccc2OC(=O)c2ccco2)cc1	RAM network inh 11.0
Cc1cc(S(=O)(=O)ON2C(=O)c3ccccc3C2=O)ccc1F	none (no result: Dynein cargo inh, RAM network inh, NCF1 inh)
O=C1C(Br)=Cc2cccc3cccc1c23	NCF1 inh 31 (no result: RAM network inh)
C=CCNC(=O)c1cc(-c2cccnc2)nc2ccccc12	none (no result: Dynein cargo inh, RAM network inh, NCF1 inh)
CCn1cc(C(=O)N[C@@H](C)C(=O)NCCCn2ccnc2)c(=O)c2cc3c(cc21)OCO3	none (no result: Dynein cargo inh, RAM network inh, NCF1 inh)
CCOC(=O)C1=C(NC(=S)NC(=O)c2ccccc2)c2ccccc2CC1(C)CC (stereo not drawn)	RAM network inh 11
Cc1c(C)n(CC(O)CN2CCOCC2)c2ccccc12 (stereo not drawn)	NCF1 inh 65.7
COc1ccc(S(=O)(=O)N2CCCCC2)cc1C(C)C	RAM network inh 10.3
Cc1ccn2c(c1)nc(=O)c1cc(S(=O)(=O)N3CCCCC3)ccc12	none (no result: Dynein cargo inh, RAM network inh, NCF1 inh)
CCOc1cc(NC(=O)c2ccccn2)c(OCC)cc1NC(=O)c1ccccc1	RAM network inh 9.7
CSc1nc(Cl)c(Cc2ccc(OC(C)C)cc2)c(N(C)C)n1	RAM network inh 8.9
COc1ccc(OC)c(Nc2nc(-c3ccccc3O)nc3ccccc23)c1	RAM network inh 9.7
COc1ccc(S(=O)(=O)N2CCCOC2CNC(=O)C(=O)NCc2ccccc2F)cc1C (stereo not drawn)	none (no result: Dynein cargo inh, RAM network inh, NCF1 inh)
Cn1c(NC(=O)CCc2ccccc2)cc(=O)n(C)c1=O	none
CCOC(=O)N1CCN(C(=O)CSCC(=O)Nc2nc(-c3ccc(-c4ccccc4)cc3)cs2)CC1	NCF1 inh 61.8
CCOC(=O)c1c(NC(=O)CSc2nnnn2CC)sc(C)c1C	RAM network inh 8.9
Cc1cc([N+](=O)[O-])ccc1N=Nc1c(N)[nH]n(-c2ccccc2)c1=O	RAM network inh 8.6
CC(NC(=O)/C(=C/c1ccc(OC(F)F)cc1)c1ccccc1)c1ccccc1 (stereo not drawn)	RAM network inh 9.6
COc1ccc(/C=C/C(=O)c2ccccc2)cc1COc1ccccc1F	RAM network inh 10
COc1ccc(CCC(=O)N2CCN(C(=O)c3ccccc3)CC2)cc1	none (no result: Dynein cargo inh, RAM network inh, NCF1 inh)
C/C(CCc1oc2ccc(Cl)cc2c1-c1ccc(C)o1)=N\O	RAM network inh 9.4
COc1ccc(C(=O)NCc2ccccn2)cc1	none
CCOC(=O)c1ccc2c(c1)N(CC)/C(=C\C=C1/SC(=S)N(CC)C1=O)N2CC	Dynein cargo inh -6 (no result: pCIP destab, RAM network inh, NCF1 inh)
Cc1ccc(CSc2ncnc3c2cnn3-c2ccccc2)cc1	none
CCOC(=O)c1c(NC(=O)Cn2nc(C(F)F)cc2C(F)F)sc(C)c1C	RAM network inh 9.6
CN(C)N=C1c2cc(S(=O)(=O)N3CCOCC3)ccc2-c2ccc(S(=O)(=O)N3CCOCC3)cc21	none
N/C(=N\OC(=O)COc1ccc2ccccc2c1Br)c1ccccn1	RAM network inh 9.1
O=C(NC1CCN(Cc2ccccc2)CC1)c1ccccc1OCc1ccccc1Cl	none (no result: Dynein cargo inh, RAM network inh, NCF1 inh)
CCCCN=Cc1c(C)[nH]n(-c2ccccc2)c1=S	none
CCOc1ccccc1-c1nnc(SCC(=O)Nc2ccccc2)o1	RAM network inh 10.0
Cc1ccccc1-n1c(SCC(=O)NCc2cccs2)nc2ccccc2c1=O	NCF1 inh 30
CCCn1c(N)cc(=O)n(CCC)c1=O	none
N#Cc1c(NCCN)nc(-c2ccccc2)c2c1CCCC2	NCF1 inh 42.1
